# The source made the active and inactive calls. No cut-off for these calls is given here.
# Assays:
# U-251 = assay: Growth inhibition of human U251 cells at 50 uM after 48 hrs by SRB assay; format: functional; conditions: for inhibition of growth at 50 µM: U-251, 48 h, read-out: GI
# Summary of the method: (§1)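 Cell lines obtained from NCI, grown in RPMI-1640 with 10% fetal bovine serum, 2 mM glutamine, penicillin G, streptomycin, amphotericin B and 1% non-essential amino acids, at 37 °C, humidified 5% CO2. Cell viability above 95% by trypan blue. Compounds tested in DMSO. Growth read by sulforhodamine B protein staining in microculture per NCI protocol, reported as % inhibition.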
# PC-3 = assay: Growth inhibition of human PC3 cells at 50 uM after 48 hrs by SRB assay; format: functional; conditions: for inhibition of growth at 50 µM: PC-3, 48 h, read-out: GI; summary of the method: as §1
# K562 = assay: Growth inhibition of human K562 cells at 50 uM after 48 hrs by SRB assay; format: functional; conditions: for inhibition of growth at 50 µM: K562, 48 h, read-out: GI; summary of the method: as §1
# HCT-15 [1] = assay: Growth inhibition of human HCT15 cells at 50 uM after 48 hrs by SRB assay; format: functional; conditions: for inhibition of growth at 50 µM: HCT-15, 48 h, read-out: GI; summary of the method: as §1
# MCF7 = assay: Growth inhibition of human MCF7 cells at 50 uM after 48 hrs by SRB assay; format: functional; conditions: for inhibition of growth at 50 µM: MCF7, 48 h, read-out: GI; summary of the method: as §1
# SK-LU-1 [2] = assay: Growth inhibition of human SKLU1 cells at 50 uM after 48 hrs by SRB assay; format: functional; conditions: for inhibition of growth at 50 µM: SK-LU-1, 48 h, read-out: GI; summary of the method: as §1
# HCT-15 [3] = assay: Anticancer activity against human HCT15 cells after 48 hrs by SRB assay; format: functional, cell-based
# SK-LU-1 [4] = assay: Anticancer activity against human SKLU1 cells after 48 hrs by SRB assay; format: functional, cell-based
SMILES,inhibition of growth at 50 µM (U-251) [%],growth inhibition (GI) (PC-3),inhibition of growth at 50 µM (K562) [%],inhibition of growth at 50 µM (HCT-15 [1]) [%],growth inhibition (GI) (MCF7),inhibition of growth at 50 µM (SK-LU-1 [2]) [%],IC50 (HCT-15 [3]),IC50 (SK-LU-1 [4]),inhibition of growth at 50 µM (PC-3) [%],inhibition of growth at 50 µM (MCF7) [%],growth inhibition (GI) (U-251),growth inhibition (GI) (K562),growth inhibition (GI) (HCT-15 [1]),growth inhibition (GI) (SK-LU-1 [2])
CCCCCCCCCCCC1c2cc(c(OCC(=O)NCCN)cc2OCC(=O)NCCN)C(CCCCCCCCCCC)c2cc(c(OCC(=O)NCCN)cc2OCC(=O)NCCN)C(CCCCCCCCCCC)c2cc(c(OCC(=O)NCCN)cc2OCC(=O)NCCN)C(CCCCCCCCCCC)c2cc1c(OCC(=O)NCCN)cc2OCC(=O)NCCN (configuration not stated),18.1,Active,11.2,31.5,Active,16.2,Active,Active,–,–,–,–,–,–
NCCNC(=O)COc1cc(OCC(=O)NCCN)c2cc1C(CCc1ccccc1)c1cc(c(OCC(=O)NCCN)cc1OCC(=O)NCCN)C(CCc1ccccc1)c1cc(c(OCC(=O)NCCN)cc1OCC(=O)NCCN)C(CCc1ccccc1)c1cc(c(OCC(=O)NCCN)cc1OCC(=O)NCCN)C2CCc1ccccc1 (configuration not stated),37,–,35.3,34.9,–,30.9,–,–,29,33.2,–,–,–,–
COC(=O)CN1C(=O)CN=C(c2ccccc2)c2cc(Cl)ccc21,11.7,–,19.7,12,–,13.2,Active,Active,12.3,19.3,–,–,–,–
COC(=O)CN1C(=O)CN=C(c2ccccc2Cl)c2cc(Cl)ccc21,18.6,–,15.9,12.9,–,12.5,Active,Active,12.8,11.8,–,–,–,–
CCCCCCCCCCCC1c2cc(c(OCC(=O)NCCN(CCC(=O)NCCN)CCC(=O)NCCN)cc2OCC(=O)NCCN(CCC(=O)NCCN)CCC(=O)NCCN)C(CCCCCCCCCCC)c2cc(c(OCC(=O)NCCN(CCC(=O)NCCN)CCC(=O)NCCN)cc2OCC(=O)NCCN(CCC(=O)NCCN)CCC(=O)NCCN)C(CCCCCCCCCCC)c2cc(c(OCC(=O)NCCN(CCC(=O)NCCN)CCC(=O)NCCN)cc2OCC(=O)NCCN(CCC(=O)NCCN)CCC(=O)NCCN)C(CCCCCCCCCCC)c2cc1c(OCC(=O)NCCN(CCC(=O)NCCN)CCC(=O)NCCN)cc2OCC(=O)NCCN(CCC(=O)NCCN)CCC(=O)NCCN (configuration not stated),56.5,–,100,91.3,–,100,–,–,38.5,92,–,–,–,–
Oc1cc(O)c2cc1C(CCc1ccccc1)c1cc(c(O)cc1O)C(CCc1ccccc1)c1cc(c(O)cc1O)C(CCc1ccccc1)c1cc(c(O)cc1O)C2CCc1ccccc1 (configuration not stated),47.6,–,60.8,14.7,–,14.8,–,–,5.4,21.5,–,–,–,–
NCCNC(=O)CCN(CCNC(=O)COc1cc(OCC(=O)NCCN(CCC(=O)NCCN)CCC(=O)NCCN)c2cc1C(CCc1ccccc1)c1cc(c(OCC(=O)NCCN(CCC(=O)NCCN)CCC(=O)NCCN)cc1OCC(=O)NCCN(CCC(=O)NCCN)CCC(=O)NCCN)C(CCc1ccccc1)c1cc(c(OCC(=O)NCCN(CCC(=O)NCCN)CCC(=O)NCCN)cc1OCC(=O)NCCN(CCC(=O)NCCN)CCC(=O)NCCN)C(CCc1ccccc1)c1cc(c(OCC(=O)NCCN(CCC(=O)NCCN)CCC(=O)NCCN)cc1OCC(=O)NCCN(CCC(=O)NCCN)CCC(=O)NCCN)C2CCc1ccccc1)CCC(=O)NCCN (configuration not stated),–,Active,–,–,Active,–,Active,Active,–,–,Active,Active,Active,Active
COC(=O)CN1C(=O)CN=C(c2ccccc2F)c2cc(Cl)ccc21,20.7,–,27.2,26,–,19.8,–,–,22.4,24.5,–,–,–,–
COC(=O)CN1C(=O)CN=C(c2ccccc2)c2cc([N+](=O)[O-])ccc21,33.7,–,30.6,25.2,–,27.5,–,–,22.3,22.2,–,–,–,–

# — ChEMBL document CHEMBL1932995, “Synthesis of 5-aryl-1,4-benzodiazepine derivatives attached in resorcinaren-PAMAM dendrimers and their anti-cancer activity” (Bioorg Med Chem, 2012)
